{"data": "Published values of several laboratories", "target": "Protein kinase C theta type (PRKCQ, Homo sapiens, UniProt Q04759)", "note": "Each line is one published result; the experiments were not run side by side."}
{"SMILES": "N#CC1(c2ccccn2)CCN(Cc2cc(C(=O)O)c(=O)n3ccccc23)CC1", "read-out": "cell-free assay", "method": "competition with immobilised ligand", "concentration": "1 µM", "endpoint": "remaining binding", "result": "96%"}
{"SMILES": "C#Cc1n[nH]c2c(-c3cn(C(C)c4ccccn4)c(=O)[nH]c3=O)cc(F)cc12 (stereo not shown)", "read-out": "enzyme activity", "mode": "inhibitor", "concentration": "1 µM", "endpoint": "inhibition", "result": "1.2%"}
{"SMILES": "O=c1[nH]c2ccccc2n1C1CCN(Cc2ccc(-c3[nH]c4cc5ncnc5cc4nc3-c3ccccc3)cc2)CC1", "read-out": "cell-free assay", "concentration": "0.5 µM", "endpoint": "remaining signal", "result": "96.4%"}
{"SMILES": "Cn1cc(-c2cccc(N3CCc4c(sc5c4CC(C)(C)C5)C3=O)c2CO)cc(Nc2ccncn2)c1=O", "read-out": "enzyme activity", "mode": "inhibitor", "concentration": "1 µM", "endpoint": "inhibition", "result": "-5%"}
{"SMILES": "COc1ncccc1-c1cnn2ccc(N3CCN(C(=O)OC(C)C)CC3)nc12", "read-out": "binding", "method": "competition with immobilised ligand", "concentration": "1 µM", "endpoint": "remaining binding", "result": "100%"}
{"SMILES": "Cn1cncc1[C@@](O)(COc1ccc(C#N)cc1-c1ccc(OC(F)(F)F)cc1)c1ccc(C#N)cc1", "read-out": "cell-free assay", "method": "competition with immobilised ligand", "concentration": "1 µM", "endpoint": "remaining binding", "result": "100%"}
{"SMILES": "Cc1nn(C)cc1-c1nc2c(N3CCN(Cc4ccc(Cl)cc4)CC3)c(Cl)cnc2[nH]1", "read-out": "binding", "method": "competition with immobilised ligand", "concentration": "1 µM", "endpoint": "remaining binding", "result": "100%"}
{"SMILES": "Cn1cc(-c2cc(F)cc(N3CCn4c(cc5c4CCCC5)C3=O)c2CO)cc(Nc2ccc(N3CCN(C4COC4)CC3)cn2)c1=O", "read-out": "enzyme activity", "mode": "inhibitor", "concentration": "0.1 µM", "endpoint": "inhibition", "result": "0%"}
{"SMILES": "CC(C)(C)c1cc(C=C(C#N)C#N)cc(Br)c1O", "read-out": "enzyme activity", "mode": "inhibitor", "concentration": "0.5 µM", "endpoint": "remaining activity", "result": "98%"}
{"SMILES": "Nc1ncc(-c2nc(N3CCOCC3)nc(N3CCOCC3)n2)c(C(F)F)n1", "read-out": "cell-free assay", "method": "competition with immobilised ligand", "concentration": "10 µM", "endpoint": "remaining binding", "result": "37%"}
